Data as given in PubChem BioAssay.
Calls of active or inactive are those of the source.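 How the source made its calls, unless noted: active means visual image review flags a hit and inhibition of aggregation exceeds 20%; inconclusive means visual hit but inhibition at or below 20%; inactive means no hit on visual image review.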

Assays:
[1] = inhibitors of TNFa-induced NFkB p65 translocation, primary screen, imaging, HUVEC, MLSMR starter and 10KST1 sets (AID 438;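 active means inhibition above 20% together with a positive visual image hit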;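 further: compound added about 3h40 before a 20 min TNFalpha stimulation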;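 on inhibition: signal is the nuclear over cytoplasmic p65 intensity ratio per well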); settings: HUVEC TNFa-induced p65 nuclear translocation; cell count: measured here: nuclei count (cytotoxicity indicator), at 2.08 µM; inhibition: at 2 µM, stronger effect = higher value, 0% TNFa-plus-vehicle, 100% no-TNFa wells
[2] = inhibitors of mutant huntingtin aggregation, primary screen, imaging, exon1htt(103Q)mCFP cells, high-content imaging (AID 483); settings: exon1htt(103Q)mCFP cell line, aggregate imaging, at 2 µM; inhibition of aggregation: stronger effect = higher value; nuclei count: measured here: cell count, toxicity;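 further: compound exposure lasted 3 days before fixation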;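 on nuclei count: percent of the per-plate median nuclei count of sample wells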
[3] = inhibitors of E-selectin induction by TNFa, primary screen, imaging, HUVEC, immunofluorescence, MLSMR starter and 10KST1 sets (AID 487;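 active means visually confirmed hit in the image check and inhibition above 20%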;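 on inhibition: signal is fraction of cell area covered by stained E-selectin grains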;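 on nuclei count: 100% = median nuclei count of all wells on the same plate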); settings: HUVEC TNFalpha-induced E-selectin immunofluorescence imaging, at 2 µM; inhibition: stronger effect = higher value; nuclei count: measured here: cell number, toxicity
[4] = target: Voltage-gated potassium channel subunit beta-2 (Rattus norvegicus) (UniProt P62483); experiment: KvBeta enzyme negative modulators, primary screen, biochemical, NADPH fluorescence (AID 622;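 active means fluorescence slope higher than the sample average by over 3 SD, cut at about -0.22 in these data, passing the limit was not always enough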;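 further: slope of raw intensity against log time taken from 70 to 1610 s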); settings: recombinant KvBeta, 4-cyanobenzaldehyde reduction, at 10 µM, stronger effect = higher value
Chain of Voltage-gated potassium channel subunit beta-2 (Rattus norvegicus) (P62483 whole entry, looked up): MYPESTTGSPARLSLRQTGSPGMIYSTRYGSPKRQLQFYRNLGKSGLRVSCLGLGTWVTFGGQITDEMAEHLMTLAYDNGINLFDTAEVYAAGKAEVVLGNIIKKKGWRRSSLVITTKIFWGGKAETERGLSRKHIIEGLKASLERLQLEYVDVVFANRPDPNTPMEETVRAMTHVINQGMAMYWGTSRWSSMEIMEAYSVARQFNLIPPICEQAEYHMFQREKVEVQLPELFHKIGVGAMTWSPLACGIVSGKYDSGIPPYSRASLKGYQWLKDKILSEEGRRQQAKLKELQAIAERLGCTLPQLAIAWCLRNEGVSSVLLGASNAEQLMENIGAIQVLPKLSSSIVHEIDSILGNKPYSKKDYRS

[5] = target: Voltage-gated potassium channel subunit beta-2 (Rattus norvegicus) (UniProt P62483); experiment: KvBeta positive modulators, primary screen, biochemical, NADPH fluorescence (AID 623;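 active means NADPH fluorescence slope more negative than the mean of all samples by about 3 SD, 99.7% confidence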;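 further: fluorescence intensity change per second fitted from 20 to 320 s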); settings: Recombinant KvBeta, NADPH fluorescence decrease slope, 10 min; at 10 µM; stronger effect = lower value
[6] = target: Muscarinic acetylcholine receptor M4 (Homo sapiens) (UniProt P08173); experiment: compounds altering M4/GIRK thallium flux, either direction, primary screen, M4 allosteric agonist project, cell-based, HEK293 M4/GIRK, BTC-AM (AID 625;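 active means fluorescence slope after compound addition differing from the mean of all tested samples at 99.7% confidence, mostly higher but some lower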;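 further: thallium influx through GIRK channels coupled to M4 in HEK293 cells with BTC-AM dye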); settings: at 10 µM, actives lie on both sides
Chain of Muscarinic acetylcholine receptor M4 (Homo sapiens) (P08173 whole entry, looked up): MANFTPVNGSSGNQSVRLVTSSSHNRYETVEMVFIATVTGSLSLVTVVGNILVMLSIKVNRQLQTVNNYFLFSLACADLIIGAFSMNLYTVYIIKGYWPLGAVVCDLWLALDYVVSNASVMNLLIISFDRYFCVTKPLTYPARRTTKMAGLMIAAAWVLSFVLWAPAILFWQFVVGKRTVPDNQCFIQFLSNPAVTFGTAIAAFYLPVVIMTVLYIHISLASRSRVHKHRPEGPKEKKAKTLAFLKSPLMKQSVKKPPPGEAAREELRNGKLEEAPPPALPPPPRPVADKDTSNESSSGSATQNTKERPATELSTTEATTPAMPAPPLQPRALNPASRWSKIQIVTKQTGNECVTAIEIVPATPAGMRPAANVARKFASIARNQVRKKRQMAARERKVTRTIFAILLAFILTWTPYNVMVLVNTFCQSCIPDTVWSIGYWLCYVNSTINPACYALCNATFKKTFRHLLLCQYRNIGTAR
How it was run: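 Material – HEK293 cells with M4 receptor and GIRK channels · Buffer or medium – pH 7.3 thallium assay buffer · Doses – one dose, 10 µM final · Timing – cells overnight at 37 °C, BTC-AM loading 1 h, reads 2 min total · Measured by – kinetic fluorescence with BTC-AM dye · Controls – carbachol and DMSO controls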

[7] = inhibitors of Sendai virus-induced IRF3 signaling, primary screen, TLR/RLR signaling modifier project, cell-based, Sendai virus stimulus, luciferase, 10K MLSCN set (AID 602276;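 active means inhibition at or above 50% at 10 µM; inactive means inhibition below 50%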;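 further: firefly luciferase from ISG56 promoter only with Renilla not read in this screen; 0% = Sendai virus plus DMSO and 100% = medium plus DMSO without virus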); settings: HEK293 RL24 IRF3 luciferase reporter, at 10 µM, stronger effect = higher value
[8] = inhibitors of poly I:C-induced TLR3 signaling, primary screen, cell-based, poly I:C stimulus, luciferase, 10K MLSCN set (AID 602277;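 active means inhibition of the reporter signal at or above 50%; inactive means inhibition below 50%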); settings: HEK293-TLR3 RL24 IRF3 luciferase reporter, at 10 µM, stronger effect = higher value

In the case of `Cc1cccn2c(=O)c3cc(C#N)c(=NC(=O)c4cccnc4)n(CC4CCCO4)c3nc12` (stereo not given), the cell count [1] is reported as 852, the inhibition [1] is reported as -2.8% (inactive) and the inhibition of aggregation [2] is reported as -7.5% (inactive). For the same molecule, the nuclei count [2] was 105%, the inhibition [3] was -74.7% (inactive) and the nuclei count [3] was 107%. For the same molecule, the fluorescence slope [4] was -0.0377 (active), the NADPH fluorescence slope [5] was -8.2e-07 (inactive) and the fluorescence slope [6] was 0.0039 (inactive). The inhibition [7] was -14.2% (inactive) and the inhibition [8] was -0.613% (inactive).

For `COC(=O)c1ccc2ncccc2c1`, the cell count [1] was 378, the inhibition [1] was 2.6% (inactive) and the inhibition of aggregation [2] was 9.1% (inactive). For the same molecule, the nuclei count [2] was 106%, the inhibition [3] was -10.4% (inactive) and the nuclei count [3] was 95.7%. For the same molecule, the fluorescence slope [4] was -0.536 (inactive), the NADPH fluorescence slope [5] was -8.5e-05 (inactive) and the fluorescence slope [6] was 0.00451 (inactive). The inhibition [7] was -15.2% (inactive) and the inhibition [8] was -24.8% (inactive).

With `O=C(c1cc(-c2cccs2)on1)N1CCc2ccccc2C1` the cell count [1] was 490, the inhibition [1] was -4.5% (inactive) and the inhibition of aggregation [2] was -23.8% (inactive). The nuclei count [2] was 106%, the inhibition [3] was -28.9% (inactive) and the nuclei count [3] was 96.8%. The fluorescence slope [4] was -0.441 (inactive), the NADPH fluorescence slope [5] was -4.4e-06 (inactive) and the fluorescence slope [6] was 0.00464 (inactive). The inhibition [7] was 4.86% (inactive) and the inhibition [8] was -18.5% (inactive).

In the case of `COc1cc2[nH]c(=O)n(CCC(=O)N3CCc4ccccc4C3)c(=O)c2cc1OC`, the cell count [1] is reported as 452, the inhibition [1] is reported as -20.3% (inactive) and the inhibition of aggregation [2] is reported as 6.9% (inactive). The nuclei count [2] was 94.4%, the inhibition [3] was -83.3% (inactive) and the nuclei count [3] was 108%. For the same molecule, the fluorescence slope [4] was -0.15 (inactive), the NADPH fluorescence slope [5] was -9.5e-06 (inactive) and the fluorescence slope [6] was 0.00747 (inactive). For the same molecule, the inhibition [7] was 14.4% (inactive) and the inhibition [8] was -15.8% (inactive).

With `Cc1ccc(Cn2nnc3c(=O)[nH]c(C4CCN(S(=O)(=O)c5ccc(F)cc5)CC4)nc32)cc1` the cell count [1] was 436, the inhibition [1] was 9.4% (inactive) and the inhibition of aggregation [2] was 11.5% (inactive). For the same molecule, the nuclei count [2] was 107%, the nuclei count [3] was 153% and the fluorescence slope [4] was -0.584 (inactive). The NADPH fluorescence slope [5] was 1.2e-05 (inactive), the fluorescence slope [6] was 0.00687 (inactive) and the inhibition [7] was 0.788% (inactive). For the same molecule, the inhibition [8] was -11.3% (inactive).

With `CC1(C)NC(=O)N(CC(O)CN(Cc2ccccc2)Cc2ccccc2)C1=O` (stereo not given) the cell count [1] was 606, the inhibition [1] was 9.2% (inactive) and the inhibition of aggregation [2] was 14% (inactive). For the same molecule, the nuclei count [2] was 84.4%, the inhibition [3] was -13% (inactive) and the nuclei count [3] was 113%. For the same molecule, the fluorescence slope [4] was -0.299 (inactive), the NADPH fluorescence slope [5] was -4e-05 (inactive) and the fluorescence slope [6] was 0.00564 (inactive). The inhibition [7] was 9.57% (inactive) and the inhibition [8] was 21.2% (inactive).
